Reference: ChEMBL document CHEMBL1127659, “In vitro and in vivo activities of reduced-size antagonists of luteinizing hormone-releasing hormone” (J Med Chem, 1994)
Where a SMILES comes first, the peptide text is derived from it. [ ]: non-standard residue; d: D form. The star is where a group is joined. Propanoyl(3-(4-Cl-Ph)) = O=C(CCc1ccc(Cl)cc1)*; Desaminotyrosyl = O=C(CCc1ccc(O)cc1)*; X1 = O=C(Cc1ccc(O)cc1)*

Organism: Rattus norvegicus
Assay: In vitro antagonistic potency against release of luteinizing hormone (LH) from cultured rat pituitary cells.
Type: functional
Conditions: Pituitary gland cell, read-out: pA2 (converted)
Summary of the method: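 Cultured rat pituitary cells, agonist-stimulated LH release. pA2 is the negative log of the antagonist concentration that makes a 2-fold higher agonist concentration necessary to release LH. Compounds tested as TFA salts.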

Work on `CCNC(=O)[C@@H]1CCCN1C(=O)[C@H](CCCN=C(N)N)NC(=O)[C@H](CC(C)C)NC(=O)[C@@H](Cc1c[nH]c2ccccc12)NC(=O)[C@H](Cc1ccc(O)cc1)NC(=O)[C@H](CO)NC(=O)[C@H](Cc1c[nH]c2ccccc12)NC(=O)Cc1ccc(Cl)cc1` yielded a Kb of 5500 pM.
Molecule `CCNC(=O)[C@@H]1CCCN1C(=O)[C@H](CCCN=C(N)N)NC(=O)[C@H](CC(C)C)NC(=O)[C@@H](Cc1c[nH]c2ccccc12)NC(=O)[C@H](Cc1ccc(O)cc1)NC(=O)[C@H](CO)N(C)C(=O)[C@@H](Cc1c[nH]c2ccccc12)NC(=O)CCc1ccc(F)cc1` has a Kb of 115 pM.
`CCNC(=O)[C@@H]1CCCN1C(=O)[C@H](CCCN=C(N)N)NC(=O)[C@H](CC(C)C)NC(=O)[C@@H](Cc1c[nH]c2ccccc12)NC(=O)[C@H](Cc1ccc(O)cc1)NC(=O)[C@H](CO)NC(=O)[C@@H](Cc1c[nH]c2ccccc12)NC(=O)c1cc2ccccc2[nH]1` showed a Kb of 851 pM.
Work on `CCNC(=O)[C@@H]1CCCN1C(=O)[C@H](CCCN=C(N)N)NC(=O)[C@H](CC(C)C)NC(=O)[C@@H](Cc1ccc(O)cc1)NC(=O)[C@H](Cc1ccc(O)cc1)NC(=O)[C@H](CO)NC(=O)[C@@H](Cc1c[nH]c2ccccc12)NC(=O)CCc1ccc(F)cc1` yielded a Kb of 31.6 pM.
Work on `CCNC(=O)[C@@H]1CCCN1C(=O)[C@H](CCCCNC(C)C)NC(=O)[C@H](CC(C)C)NC(=O)[C@@H](CCCCNC(=O)c1cccnc1)NC(=O)[C@H](Cc1ccc(O)cc1)N(C)C(=O)[C@H](CO)NC(=O)[C@@H](Cc1cccc2ccccc12)NC(=O)CCc1ccc(F)cc1` yielded a Kb of 3.72 pM.
`CCNC(=O)[C@@H]1CCCN1C(=O)[C@H](CCCN=C(N)N)NC(=O)[C@H](CC(C)C)NC(=O)[C@@H](Cc1c[nH]c2ccccc12)NC(=O)[C@H](Cc1ccc(O)cc1)NC(=O)[C@H](CO)NC(=O)[C@H](Cc1c[nH]c2ccccc12)NC(=O)CCc1ccc(OC)cc1` gave a Kb of 2400 pM.
`CCNC(=O)[C@@H]1CCCN1C(=O)[C@H](CCCN=C(N)N)NC(=O)[C@H](CC(C)C)NC(=O)[C@@H](Cc1c[nH]c2ccccc12)NC(=O)[C@H](Cc1ccc(O)cc1)NC(=O)[C@H](CO)NC(=O)[C@H](Cc1c[nH]c2ccccc12)NC(=O)CCc1ccc(F)cc1` gave a Kb of 589 pM.
Molecule `CCNC(=O)[C@@H]1CCCN1C(=O)[C@H](CCCN=C(N)N)NC(=O)[C@H](CC(C)C)NC(=O)[C@@H](Cc1c[nH]c2ccccc12)NC(=O)[C@H](Cc1ccc(O)cc1)NC(=O)[C@H](CO)NC(=O)[C@@H](Cc1c[nH]c2ccccc12)NC(=O)Cc1ccc(C(F)(F)F)cc1` has a Kb of 2630 pM.
Molecule `CCNC(=O)[C@@H]1CCCN1C(=O)[C@H](CCCN=C(N)N)NC(=O)[C@H](CC(C)C)NC(=O)[C@@H](Cc1c[nH]c2ccccc12)NC(=O)[C@H](Cc1ccc(O)cc1)NC(=O)[C@H](CO)NC(=O)[C@H](Cc1c[nH]c2ccccc12)NC(=O)CCc1ccc(Cl)cc1` has a Kb of 126 pM.
`CCNC(=O)[C@@H]1CCCN1C(=O)[C@H](CCCN=C(N)N)NC(=O)[C@H](CC(C)C)NC(=O)[C@@H](Cc1c[nH]c2ccccc12)NC(=O)[C@H](Cc1ccc(O)cc1)NC(=O)[C@H](CO)NC(=O)[C@@H](Cc1ccc(O)cc1)NC(=O)CCc1ccc(Cl)cc1` ({Propanoyl(3-(4-Cl-Ph))}-[dY]SY[dW]LRP-NHEt) gave a Kb of 83.2 pM.
In the case of `CC(C)C[C@H](NC(=O)[C@@H](CCCCNC(=O)c1cccnc1)NC(=O)[C@H](Cc1ccc(O)cc1)N(C)C(=O)[C@H](CO)NC(=O)[C@@H](Cc1cccc2ccccc12)NC(=O)CCc1ccc(F)cc1)C(=O)N[C@@H](CCCCNC(C)C)C(=O)N1CCC[C@H]1C(N)=O`, the Kb is reported as 6.92 pM.
Molecule `CCNC(=O)[C@@H]1CCCN1C(=O)[C@H](CCCN=C(N)N)NC(=O)[C@H](CC(C)C)NC(=O)[C@@H](Cc1ccc(Cl)cc1)NC(=O)[C@H](Cc1ccc(O)cc1)NC(=O)[C@H](CO)NC(=O)[C@H](Cc1c[nH]c2ccccc12)NC(=O)CCc1ccc(F)cc1` has a Kb of 8.91 pM.
With `CCNC(=O)[C@@H]1CCCN1C(=O)[C@H](CCCN=C(N)N)NC(=O)[C@H](CC(C)C)NC(=O)[C@@H](Cc1c[nH]c2ccccc12)NC(=O)[C@H](Cc1ccc(O)cc1)NC(=O)[C@H](CO)NC(=O)[C@H](Cc1c[nH]c2ccccc12)NC(=O)CCc1ccc(O)cc1` (Desaminotyrosyl-WSY[dW]LRP-NHEt) the Kb was 15500 pM.
`CC(C)C[C@H](NC(=O)[C@@H](CCCCNC(=O)c1cccnc1)NC(=O)[C@H](Cc1ccc(O)cc1)N(C)C(=O)[C@H](CO)NC(=O)[C@@H](Cc1cccc2ccccc12)NC(=O)CCc1ccc(F)cc1)C(=O)N[C@@H](CCCCNC(C)C)C(=O)N1CCC[C@H]1C(=O)O` was tested, and the Kb was 7760 pM.
In the case of `CCNC(=O)[C@@H]1CCCN1C(=O)[C@H](CCCN=C(N)N)NC(=O)[C@H](CC(C)C)NC(=O)[C@@H](Cc1c[nH]c2ccccc12)NC(=O)[C@H](Cc1ccc(O)cc1)NC(=O)[C@H](CO)NC(=O)[C@H](Cc1c[nH]c2ccccc12)NC(=O)Cc1ccc(O)cc1` (X1-WSY[dW]LRP-NHEt), the Kb is reported as 44700 pM.
Work on `CCNC(=O)[C@@H]1CCCN1C(=O)[C@H](CCCN=C(N)N)NC(=O)[C@H](CC(C)C)NC(=O)[C@@H](Cc1c[nH]c2ccccc12)NC(=O)[C@H](Cc1ccc(O)cc1)N(C)C(=O)[C@H](CO)NC(=O)[C@@H](Cc1cccc2ccccc12)NC(=O)CCc1ccc(F)cc1` yielded a Kb of 5.62 pM.
Molecule `CCNC(=O)[C@@H]1CCCN1C(=O)[C@H](CCCN=C(N)N)NC(=O)[C@H](CC(C)C)NC(=O)[C@@H](CCCCNC(=O)c1cccnc1)NC(=O)[C@H](Cc1ccc(O)cc1)NC(=O)[C@H](CO)NC(=O)[C@@H](Cc1c[nH]c2ccccc12)NC(=O)CCc1ccc(F)cc1` has a Kb of 95.5 pM.
`CCNC(=O)[C@@H]1CCCN1C(=O)[C@H](CCCN=C(N)N)NC(=O)[C@H](CC(C)C)NC(=O)[C@@H](Cc1c[nH]c2ccccc12)NC(=O)[C@H](Cc1ccc(O)cc1)NC(=O)[C@H](CO)NC(=O)[C@H]1CCCN1C(=O)CCc1ccc(F)cc1` gave a Kb of 2400 pM.
With `CCNC(=O)[C@@H]1CCCN1C(=O)[C@H](CCCN=C(N)N)NC(=O)[C@H](CC(C)C)NC(=O)[C@@H](CCCCNC(=O)c1cccnc1)NC(=O)[C@H](Cc1ccc(O)cc1)N(C)C(=O)[C@H](CO)NC(=O)[C@@H](Cc1c[nH]c2ccccc12)NC(=O)CCc1cccc(F)c1` the Kb was 87.1 pM.
`CCNC(=O)[C@@H]1CCCN1C(=O)[C@H](CCCN=C(N)N)NC(=O)[C@H](CC(C)C)NC(=O)[C@@H](CCCCNC(=O)c1cccnc1)NC(=O)[C@H](Cc1ccc(O)cc1)N(C)C(=O)[C@H](CO)NC(=O)[C@@H](Cc1c[nH]c2ccccc12)NC(=O)CCc1ccc(Cl)cc1` gave a Kb of 15.8 pM.
Work on `CCNC(=O)[C@@H]1CCCN1C(=O)[C@H](CCCN=C(N)N)NC(=O)[C@H](CC(C)C)NC(=O)[C@@H](Cc1c[nH]c2ccccc12)NC(=O)[C@H](Cc1ccc(O)cc1)NC(=O)[C@H](CO)NC(=O)[C@H](Cc1c[nH]c2ccccc12)NC(=O)Cc1ccccc1` yielded a Kb of 5500 pM.
Molecule `CCNC(=O)[C@@H]1CCCN1C(=O)[C@H](CCCN=C(N)N)NC(=O)[C@H](CC(C)C)NC(=O)[C@@H](Cc1c[nH]c2ccccc12)NC(=O)[C@H](Cc1ccc(O)cc1)N(C)C(=O)[C@H](CO)NC(=O)[C@@H](Cc1c[nH]c2ccccc12)NC(=O)CCc1ccc(Cl)cc1` has a Kb of 3.98 pM.
`CCNC(=O)[C@@H]1CCCN1C(=O)[C@H](CCCN=C(N)N)NC(=O)[C@H](CC(C)C)NC(=O)[C@@H](Cc1c[nH]c2ccccc12)NC(=O)[C@H](Cc1ccc(O)cc1)NC(=O)[C@@H]1CCCN1C(=O)[C@@H](Cc1c[nH]c2ccccc12)NC(=O)CCc1ccc(F)cc1` gave a Kb of 21400 pM.
Work on `CCNC(=O)[C@@H]1CCCN1C(=O)[C@H](CCCN=C(N)N)NC(=O)[C@H](CC(C)C)NC(=O)[C@@H](Cc1c[nH]c2ccccc12)NC(=O)[C@H](Cc1ccc(O)cc1)NC(=O)[C@H](CO)NC(=O)[C@@H](Cc1ccc(Cl)cc1)NC(=O)CCc1ccc(F)cc1` yielded a Kb of 17.8 pM.
